Legend:
Dihydrofolate reductase [1] = biological target: Dihydrofolate reductase (Lactobacillus casei, UniProt P00381); test: Inhibitory activity against dihydro folate reductase from Lactobacillus casei; design: species or system Lacticaseibacillus casei
Dihydrofolate reductase [2] = biological target: T1, Dihydrofolate reductase (Homo sapiens, UniProt P00374); test: Inhibitory activity against dihydro folate reductase from human recombinant sources
T1 sequence (P00374 whole entry): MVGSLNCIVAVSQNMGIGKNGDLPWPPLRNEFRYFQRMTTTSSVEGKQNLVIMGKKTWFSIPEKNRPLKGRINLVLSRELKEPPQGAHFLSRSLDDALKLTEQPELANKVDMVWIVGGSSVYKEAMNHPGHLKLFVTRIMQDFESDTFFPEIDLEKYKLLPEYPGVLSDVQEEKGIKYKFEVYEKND

Thymidylate synthase [3] = biological target: T2, Thymidylate synthase (Lactobacillus casei, UniProt P00469); test: Inhibitory activity against thymidylate Synthase from Lactobacillus casei; design: species or system Lacticaseibacillus casei
T2 sequence (P00469 whole entry): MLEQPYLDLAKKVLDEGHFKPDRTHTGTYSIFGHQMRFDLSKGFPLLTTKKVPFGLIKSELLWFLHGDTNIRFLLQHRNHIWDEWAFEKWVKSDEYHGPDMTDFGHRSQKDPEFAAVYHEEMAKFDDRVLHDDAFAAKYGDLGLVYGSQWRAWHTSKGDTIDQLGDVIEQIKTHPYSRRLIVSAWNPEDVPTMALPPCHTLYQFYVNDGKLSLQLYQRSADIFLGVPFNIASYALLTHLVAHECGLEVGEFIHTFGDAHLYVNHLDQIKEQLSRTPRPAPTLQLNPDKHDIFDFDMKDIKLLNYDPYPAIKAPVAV

Thymidylate synthase [4] = biological target: Thymidylate synthase (Homo sapiens, UniProt P04818); test: Inhibitory activity against thymidylate Synthase from human recombinant sources
A253 cell line = test: Growth inhibition against Human squamous cell line(A 253); assay type: functional, cell-based
Outline: (§1)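 Continuous drug exposure growth assay. CCRF-CEM and its MTX-resistant subline R30dm (1% of parental FPGS activity) cultured as previously reported; A253 and FaDu squamous carcinoma monolayers subcultured in RPMI 1640/10% fetal calf serum. EC50 read visually from plots of percent control growth against log drug concentration. Averages ± range for n = 2, ± SD for n ≥ 3.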

CCRF-CEM [5] = test: Growth inhibition against Human leukemic cell line (Methotrexate resistant CCRF-CEM); assay type: functional, cell-based; outline: as §1
CCRF-CEM [6] = test: Growth inhibition against Human leukemic cell line(CCRF-CEM); assay type: functional, cell-based; outline: as §1
Dihydrofolate reductase [7] = biological target: T1, Dihydrofolate reductase; test: Inhibitory activity against dihydro folate reductase from human CCRF-CEM leukemic cell line
FaDu [8] = test: Protection against the growth inhibition against Human squamous cell line(Fadu); assay type: functional; design: scale not given: the % may be the effect or the level left
FaDu [9] = test: Protection by 10 uM LV against the growth inhibition against Human squamous cell line(Fadu); assay type: functional; design: scale not given: the % may be the effect or the level left
FaDu [10] = test: Protection by 40 uM against the Growth inhibition against Human squamous cell line(Fadu), in the presence of 40 uM thymidine; assay type: functional; design: scale not given: the % may be the effect or the level left
FaDu [11] = test: Protection by 50 uM against the Growth inhibition against Human squamous cell line(Fadu); assay type: functional; design: scale not given: the % may be the effect or the level left
FaDu [12] = test: Protection by 50 uM+40 uM against Growth inhibition against Human squamous cell line(Fadu), in the presence of 50 uM hypoxanthine +40 uM thymidine; assay type: functional; design: scale not given: the % may be the effect or the level left
FaDu [13] = test: Growth inhibition against Human squamous cell line(Fadu); assay type: functional, cell-based; outline: as §1
CCRF-CEM [14] = test: Growth inhibition against Human leukemic cell line(CCRF-CEM) during continuous exposure

Sequence of Dihydrofolate reductase (Lactobacillus casei, UniProt P00381) (P00381 whole entry): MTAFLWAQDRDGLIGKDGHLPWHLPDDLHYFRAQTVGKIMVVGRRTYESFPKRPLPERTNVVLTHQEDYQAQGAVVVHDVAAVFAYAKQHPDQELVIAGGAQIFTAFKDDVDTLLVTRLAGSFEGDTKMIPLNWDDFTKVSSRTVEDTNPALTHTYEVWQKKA
Sequence of Thymidylate synthase (Homo sapiens, UniProt P04818) (P04818 whole entry): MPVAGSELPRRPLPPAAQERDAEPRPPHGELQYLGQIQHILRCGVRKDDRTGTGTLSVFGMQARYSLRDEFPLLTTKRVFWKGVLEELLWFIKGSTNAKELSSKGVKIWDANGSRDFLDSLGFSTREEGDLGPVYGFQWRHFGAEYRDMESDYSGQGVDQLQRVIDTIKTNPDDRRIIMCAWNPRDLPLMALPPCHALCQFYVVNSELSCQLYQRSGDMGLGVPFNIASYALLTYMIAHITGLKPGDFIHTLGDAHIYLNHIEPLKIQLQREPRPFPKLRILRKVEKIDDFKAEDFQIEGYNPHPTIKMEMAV

EC50 (CCRF-CEM [14]) | Compound | IC50 (Dihydrofolate reductase [1]) | IC50 (Dihydrofolate reductase [2]) | IC50 (Thymidylate synthase [3]) | IC50 (Thymidylate synthase [4]) | EC50 (A253 cell line) | EC50 (CCRF-CEM [5]) | EC50 (CCRF-CEM [6]) | IC50 (Dihydrofolate reductase [7]) | Control (FaDu [8]) | Control (FaDu [9]) | Control (FaDu [10]) | Control (FaDu [11]) | Control (FaDu [12]) | EC50 (FaDu [13])
– | CC1=C(Sc2ccncc2)C2C(=O)NC(N)=NC2N1 (centres undefined) | > 69000 nM | > 69000 nM | 100000 nM | 340 nM | – | – | – | – | – | – | – | – | – | –
– | CC1=C(Sc2ccc(C(=O)NC(CCC(=O)O)C(=O)O)cc2)C2C(=O)NC(N)=NC2N1 (centres undefined) | 2200 nM | 2200 nM | 21 nM | – | 3000 nM | 810 nM | 450 nM | 124 nM | 5% | 7% | 83% | 4% | 78% | 530 nM
720 nM | C#CCN(Cc1ccc2[nH]c(N)nc(=O)c2c1)c1ccc(C(=O)NC(CCC(=O)O)C(=O)O)cc1 (centres undefined) | – | – | – | – | – | – | – | – | – | – | – | – | – | –
– | CN(Cc1cnc2nc(N)nc(N)c2n1)c1ccc(C(=O)N[C@@H](CCC(=O)O)C(=O)O)cc1 [METHOTREXATE] | – | – | – | – | 13 nM | – | – | – | 2% | 114% | 11% | 18% | 95% | –
